Measured values as given in ChEMBL document CHEMBL3227917, “Structure-activity relationships of dimeric Catharanthus alkaloids. 2. Experimental antitumor activities of N-substituted deacetylvinblastine amide (vindesine) sulfates” (J Med Chem, 1979).

How the values were obtained:
[1] = Antitumor activity against mouse Gardner lymphosarcoma allografted in C3H mouse assessed as tumor growth inhibition at 0.40 mg/kg, ip administered daily for 8 to 10 days; type: functional; settings: route intraperitoneal, read-out: TGI
Summary of the method: (§1)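 Gardner lymphosarcoma in C3H mice; sulfate salts unless noted, given ip daily for 8–10 days, treatment starting 8 days after tumor implantation. Tumor growth inhibition scored as –, 0–25%; +, 26–50%; ++, 51–75%; +++, 76–100%; T, lethal to ≥5 of 10 animals per group. Average of one or more tests.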

P388/VCR [2] = test: Antitumor activity against mouse P388/VCR cells allografted in CD2F1 mouse assessed as increase in host lifespan at 1.80 mg/kg, ip administered on days 1, 5 and 9; type: functional; settings: dose 1.8 mg/kg; route intraperitoneal
Summary of the method: (§2)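 Groups of eight male CD2F1 mice, tested at the NCI. Compounds were given as sulfate salts, dosed in mg/kg ip on days 1, 5 and 9. Activity was read as percent increase in lifespan against the leukemia line.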

[3] = Antitumor activity against mouse Gardner lymphosarcoma allografted in C3H mouse assessed as tumor growth inhibition at 0.05 mg/kg, ip administered daily for 8 to 10 days; type: functional; settings: route intraperitoneal, read-out: TGI; summary of the method: as §1
[4] = Antitumor activity against mouse Gardner lymphosarcoma allografted in C3H mouse assessed as tumor growth inhibition at 0.30 mg/kg, ip administered daily for 8 to 10 days; type: functional; settings: route intraperitoneal, read-out: TGI; summary of the method: as §1
B16 [5] = test: Antitumor activity against mouse B16 cells allografted in C57BL/6 mouse assessed as prolongation of host survival at 0.90 mg/kg, ip administered on days 1,5 and 9; type: functional; settings: route intraperitoneal
Summary of the method: (§3)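 B16 melanoma cells (10⁶ inoculum) implanted ip in C57BL/6 mice; groups of 10. Sulfate salts unless noted, given ip on days 1, 5 and 9. Single test. Survival prolongation is expressed as percent versus controls, with survivors counted on day 60. Toxic means deaths of ≥5 of 10 animals before the first control death.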

B16 [6] = test: Antitumor activity against mouse B16 cells allografted in C57BL/6 mouse assessed as prolongation of host survival at 1.20 mg/kg, ip administered on days 1,5 and 9; type: functional; settings: route intraperitoneal; summary of the method: as §3
P388/S [7] = test: Antitumor activity against mouse P388/S cells allografted in CD2F1 mouse assessed as increase in host lifespan at 0.648 mg/kg, ip administered on days 1, 5 and 9; type: functional; settings: route intraperitoneal
Summary of the method: (§4)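 Groups of eight male CD2F1 mice bearing P388 leukemia, run at NCI. Sulfate salts given ip on days 1, 5 and 9. Read-out is percent increase in lifespan.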

[8] = Antitumor activity against mouse P388/VCR/I/63 cells allografted in Dublin-CDF1 mouse assessed as increase in host lifespan at 1.6 mg/kg, ip administered on days 1, 5 and 9; type: functional; settings: route intraperitoneal
P388/VCR [9] = test: Antitumor activity against mouse P388/VCR cells allografted in B6D2F1 mouse assessed as increase in host lifespan at 0.90 mg/kg, ip administered on days 1, 5 and 9; type: functional; settings: dose 0.9 mg/kg; route intraperitoneal
Summary of the method: (§5)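 P388/VCR leukemia in groups of 10 B6D2F1 mice, run at Lilly using the cell strain received from NCI. Sulfate salts given ip on days 1, 5 and 9. Read-out is percent increase in lifespan.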

[10] = Antitumor activity against mouse P1534 cells allografted in DBA2 mouse assessed as tumor growth inhibition at 0.6 mg/kg, ip administered on days 1,5 and 9; type: functional; settings: route intraperitoneal, read-out: TGI
Summary of the method: (§6)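 P1534(J) leukemia implanted sc in DBA2 mice; agent given ip on days 1, 5 and 9 at 1.6, 1.2, 0.9 and 0.6 mg/kg in a single experiment. Activity scored as growth inhibition, –, 0–25%; +, 26–50%; ++, 51–75%; +++, 76–100%.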

CHO [11] = test: Mitotic arrest in CHO cells assessed as increase in cell accumulation at 0.002 ug/ml; type: functional, Cricetulus griseus
Summary of the method: (§7)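 Chinese hamster ovary cells in tissue culture, scored for mitotic arrest as increase in cells in mitotic arrest over control: +++, 40–50%; ++, 15–40%; +, 10–15%; ±, 7–10%; –, 3–7%. Cytotoxicity noted separately.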

Mus musculus [12] = test: Toxicity in CD2F1 mouse allografted with mouse P388/S cells at 3.00 mg/kg, ip administered on days 1, 5 and 9; type: organism-based; design: dose 3 mg/kg, route intraperitoneal; settings: in vivo
P388/VCR [13] = test: Antitumor activity against mouse P388/VCR cells allografted in B6D2F1 mouse assessed as increase in host lifespan at 0.60 mg/kg, ip administered on days 1, 5 and 9; type: functional; settings: dose 0.6 mg/kg; route intraperitoneal; summary of the method: as §5
P388/VCR [14] = test: Antitumor activity against mouse P388/VCR cells allografted in B6D2F1 mouse assessed as increase in host lifespan at 1.20 mg/kg, ip administered on days 1, 5 and 9; type: functional; settings: dose 1.2 mg/kg; route intraperitoneal; summary of the method: as §5
[15] = Antitumor activity against mouse P388/VCR/I/63 cells allografted in Dublin-CDF1 mouse assessed as increase in host lifespan at 0.7 mg/kg, ip administered on days 1, 5 and 9; type: functional; settings: route intraperitoneal
[16] = Antitumor activity against mouse P388/VCR/I/63 cells allografted in Dublin-CDF1 mouse assessed as day of host death at 1.6 mg/kg, ip administered on days 1, 5 and 9 (reference value: 10 days); type: functional; settings: route intraperitoneal
[17] = Antitumor activity against mouse P1534 cells allografted in DBA2 mouse assessed as tumor growth inhibition at 0.9 mg/kg, ip administered on days 1,5 and 9; type: functional; settings: route intraperitoneal, read-out: TGI; summary of the method: as §6
[18] = Antitumor activity against mouse P388/VCR/I/63 cells allografted in Dublin-CDF1 mouse assessed as increase in host lifespan at 1.0 mg/kg, ip administered on days 1, 5 and 9; type: functional; settings: route intraperitoneal
[19] = Antitumor activity against mouse P1534 cells allografted in DBA2 mouse assessed as tumor growth inhibition at 1.6 mg/kg, ip administered on days 1,5 and 9; type: functional; settings: route intraperitoneal, read-out: TGI; summary of the method: as §6
P388/S [20] = test: Antitumor activity against mouse P388/S cells allografted in CD2F1 mouse assessed as increase in host lifespan at 1.08 mg/kg, ip administered on days 1, 5 and 9; type: functional; settings: route intraperitoneal; summary of the method: as §4
[21] = Antitumor activity against mouse P388/VCR/I/63 cells allografted in Dublin-CDF1 mouse assessed as day of host death at 0.7 mg/kg, ip administered on days 1, 5 and 9 (reference value: 10 days); type: functional; settings: route intraperitoneal
P388/VCR [22] = test: Antitumor activity against mouse P388/VCR cells allografted in CD2F1 mouse assessed as increase in host lifespan at 0.648 mg/kg, ip administered on days 1, 5 and 9; type: functional; settings: route intraperitoneal; summary of the method: as §4
[23] = Antitumor activity against mouse Gardner lymphosarcoma allografted in C3H mouse assessed as tumor growth inhibition at 0.20 mg/kg, ip administered daily for 8 to 10 days; type: functional; settings: route intraperitoneal, read-out: TGI; summary of the method: as §1
P388/VCR [24] = test: Antitumor activity against mouse P388/VCR cells allografted in CD2F1 mouse assessed as increase in host lifespan at 1.08 mg/kg, ip administered on days 1, 5 and 9; type: functional; settings: route intraperitoneal; summary of the method: as §4
[25] = Toxicity in iv dosed mouse assessed as lethality; type: organism-based; settings: in vivo
[26] = Antitumor activity against mouse Gardner lymphosarcoma allografted in C3H mouse assessed as tumor growth inhibition at 0.10 mg/kg, ip administered daily for 8 to 10 days; type: functional; settings: route intraperitoneal, read-out: TGI; summary of the method: as §1
[27] = Antitumor activity against mouse P1534 cells allografted in DBA2 mouse assessed as tumor growth inhibition at 1.2 mg/kg, ip administered on days 1,5 and 9; type: functional; settings: route intraperitoneal, read-out: TGI; summary of the method: as §6
B16 [28] = test: Antitumor activity against mouse B16 cells allografted in C57BL/6 mouse assessed as prolongation of host survival at 0.60 mg/kg, ip administered on days 1,5 and 9; type: functional; settings: route intraperitoneal; summary of the method: as §3
CHO [29] = test: Mitotic arrest in CHO cells assessed as increase in cell accumulation at 0.2 ug/ml; type: functional, Cricetulus griseus; summary of the method: as §7
CHO [30] = test: Mitotic arrest in CHO cells assessed as increase in cell accumulation at 0.02 ug/ml; type: functional, Cricetulus griseus; summary of the method: as §7
[31] = Antitumor activity against mouse P388/VCR/I/63 cells allografted in Dublin-CDF1 mouse assessed as day of host death at 1.0 mg/kg, ip administered on days 1, 5 and 9 (reference value: 10 days); type: functional; settings: route intraperitoneal
P388/S [32] = test: Antitumor activity against mouse P388/S cells allografted in CD2F1 mouse assessed as increase in host lifespan at 1.80 mg/kg, ip administered on days 1, 5 and 9; type: functional; settings: dose 1.8 mg/kg; route intraperitoneal; summary of the method: as §2
Mus musculus [33] = test: Toxicity in CD2F1 mouse allografted with mouse P388/VCR cells at 3.00 mg/kg, ip administered on days 1, 5 and 9; type: organism-based; design: dose 3 mg/kg, route intraperitoneal; settings: in vivo
[34] = Antitumor activity against mouse P1534 cells allografted in DBA2 mouse assessed as tumor growth inhibition at 0.20 mg/kg, ip administered daily for 8 to 10 days; type: functional; settings: route intraperitoneal, read-out: TGI
Summary of the method: (§8)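 P1534(J) leukemia implanted sc in DBA2 mice; sulfate salts dosed ip daily for 8–10 days. Growth inhibition scored –, 0–25%; +, 26–50%; ++, 51–75%; +++, 76–100%; T, lethal to ≥5 of 10 animals per group. Average of one or more tests.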

[35] = Antitumor activity against mouse P1534 cells allografted in DBA2 mouse assessed as tumor growth inhibition at 0.40 mg/kg, ip administered daily for 8 to 10 days; type: functional; settings: route intraperitoneal, read-out: TGI; summary of the method: as §8
[36] = Antitumor activity against mouse P1534 cells allografted in DBA2 mouse assessed as tumor growth inhibition at 0.30 mg/kg, ip administered daily for 8 to 10 days; type: functional; settings: route intraperitoneal, read-out: TGI; summary of the method: as §8
[37] = Antitumor activity against mouse P1534 cells allografted in DBA2 mouse assessed as tumor growth inhibition at 0.25 mg/kg, ip administered daily for 8 to 10 days; type: functional; settings: route intraperitoneal, read-out: TGI; summary of the method: as §8

| Structure (SMILES) | Activity (P388/VCR [2]) [%] | Activity (P388/S [7]) [%] | Activity (P388/VCR [9]) [%] | Activity (CHO [11]) [%] | Activity (Mus musculus [12]) | Activity (P388/VCR [13]) [%] | Activity (P388/VCR [14]) [%] | Activity (P388/S [20]) [%] | Activity (P388/VCR [22]) [%] | Activity (P388/VCR [24]) [%] | LD50 [25] [mg/kg] | Activity (CHO [29]) [%] | Activity (CHO [30]) [%] | Activity (P388/S [32]) [%] | Activity (Mus musculus [33]) | further results |
| --- | --- | --- | --- | --- | --- | --- | --- | --- | --- | --- | --- | --- | --- | --- | --- | --- |
| CC[C@]1(O)C[C@H]2CN(CCc3c([nH]c4ccccc34)[C@@](C(=O)OC)(c3cc4c(cc3OC)N(C)[C@H]3[C@@](O)(C(=O)NCCSSCCNC(=O)[C@@]5(O)[C@H](O)[C@]6(CC)C=CCN7CC[C@@]8(c9cc([C@@]%10(C(=O)OC)C[C@@H]%11CN(CCc%12c%10[nH]c%10ccccc%12%10)C[C@](O)(CC)C%11)c(OC)cc9N(C)[C@@H]58)[C@@H]76)[C@H](O)[C@]5(CC)C=CCN6CC[C@]43[C@@H]65)C2)C1.O=S(=O)(O)O | 33 | 129 | 54 | 3 | Toxic | 35 | 22 | 96 | 50 | 46 | 6.9 | 15 | 10 | 50 | Toxic | inhibition in vivo at 0.4 mg/kg [1]: 76%; inhibition in vivo at 0.05 mg/kg [3]: 0%; inhibition in vivo at 0.3 mg/kg [4]: 76%; survival at 0.9 mg/kg (B16 [5]): 170%; survival at 1.2 mg/kg (B16 [6]): 170%; Activity [8]: 145%; inhibition in vivo at 0.6 mg/kg [10]: 26%; Activity [15]: 85%; Activity [16]: 24.5 days; inhibition in vivo at 0.9 mg/kg [17]: 51%; Activity [18]: 115%; inhibition in vivo at 1.6 mg/kg [19]: 76%; Activity [21]: 18.5 days; inhibition in vivo at 0.2 mg/kg [23]: 51%; inhibition in vivo at 0.1 mg/kg [26]: 0%; inhibition in vivo at 1.2 mg/kg [27]: 76%; survival at 0.6 mg/kg (B16 [28]): 115%; Activity [31]: 21.5 days |
| CC[C@]1(O)C[C@@H]2CN(CCc3c([nH]c4ccccc34)[C@@](C(=O)OC)(c3cc4c(cc3OC)N(C)[C@H]3[C@@](O)(C(=O)OC)[C@H](OC(C)=O)[C@]5(CC)C=CCN6CC[C@]43[C@@H]65)C2)C1.O=S(=O)(O)O [VINBLASTINE SULFATE] | 17 | 75 | 9 | 3 | Toxic | 9 | 10 | 96 | 17 | 12 | 10 | 40 | 15 | 92 | Toxic | inhibition in vivo at 0.2 mg/kg [34]: 0%; inhibition in vivo at 0.4 mg/kg [35]: 51%; inhibition in vivo at 0.3 mg/kg [36]: 0%; inhibition in vivo at 0.25 mg/kg [37]: 0% |
